Screening data from PubChem BioAssay.
LMPTP inh: LMPTP (human) inhibition | 0.22% of 360,000 active | recombinant LMPTP-A, OMFP fluorogenic substrate, fluorescence intensity | inhibition, % at 20 µM | P24666;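 active means compounds that cut the enzyme signal by at least half of the control window in the single-dose screen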;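 further: plate controls were DMSO wells with enzyme plus substrate for no effect and substrate without enzyme for full effect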
Target sequence (P24666 whole entry, looked up): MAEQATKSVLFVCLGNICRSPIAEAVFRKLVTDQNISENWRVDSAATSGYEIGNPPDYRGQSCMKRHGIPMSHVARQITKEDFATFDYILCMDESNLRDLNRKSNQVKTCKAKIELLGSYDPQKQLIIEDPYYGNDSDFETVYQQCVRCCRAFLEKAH
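Assay system: LMPTP-A phosphatase enzyme | Input: 0.625 nM enzyme | Also added: Fluorogenic phosphatase substrate OMFP at 400 µM final | Compound dosing: One test concentration per compound, 20 µM, with 3% DMSO overall | Schedule: 50 min enzyme reaction at room temperature, protected from light | Signal: Fluorescence intensity | Benchmarks: no-enzyme and uninhibited controls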
STEP inh: inhibitors of human striatal-enriched phosphatase STEP; P54829; AID 588621; 0.25% of 360,000 active; inhibition, % at 20 µM; recombinant STEP, OMFP fluorogenic substrate, fluorescence;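 active means inhibition at 20 µM, scaled per plate between control wells, above about 37%, limit read from the data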;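 further: 0% = DMSO with enzyme and substrate and 100% = substrate only without enzyme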
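Material: STEP (striatal-enriched tyrosine phosphatase) enzyme, cell-free | Medium: 50 mM Bis-Tris pH 6.0 with 2.5 mM DTT and 0.005% Tween 20 | Read-out: Percent inhibition scaled to no-enzyme and uninhibited-enzyme controls, plate-pattern corrected | Signal: Fluorescence read at 480 nm ex / 540 nm em | Times: 20 min reaction, room temperature, in the dark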
SUMO1 PPI mod: modulators of human SUMO1-mediated protein-protein interactions; SUMO1 binding to a labelled peptide, TR-FRET, 1 h; 0.33% of 360,000 active; AID 602429; inhibition, % at 20 µM; in the data active means inhibition above about 37%
Target sequence (P63165 whole entry, looked up): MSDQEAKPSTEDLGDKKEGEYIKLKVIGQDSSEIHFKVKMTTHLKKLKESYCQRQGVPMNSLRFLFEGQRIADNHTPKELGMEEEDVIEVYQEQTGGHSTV
DSG3 Ab inh: inhibitors of pemphigus antibody binding to human desmoglein-3; P32926; DSG3-coupled beads, scFv-anti-DSG3-GFP binding, flow cytometry; hits give low values; binding (percent of control), % at 10 µM; 0.48% of 310,000 active;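 active means binding more than 3 SD below its plate's average and above zero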;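 further: hits lower antibody fragment binding to DSG3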
Scp-1 inhibitor: inhibitors of human Scp-1 phosphatase; Recombinant Scp1, phosphopeptide, malachite green phosphate absorbance; 0.88% of 340,000 active; inhibition, % at 20 µM; AID 493091; Q9GZU7;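 active means inhibition above about 50% at 20 µM, limit read from the data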;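 further: plate controls were DMSO wells with enzyme for no effect and wells lacking enzyme for full effect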
Target sequence (Q9GZU7 76-261 limits assumed): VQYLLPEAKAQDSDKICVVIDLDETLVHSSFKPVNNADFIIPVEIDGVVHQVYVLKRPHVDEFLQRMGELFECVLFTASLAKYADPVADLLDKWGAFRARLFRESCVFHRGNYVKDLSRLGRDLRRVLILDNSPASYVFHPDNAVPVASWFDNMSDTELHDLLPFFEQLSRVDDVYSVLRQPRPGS
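Test system: SCP-1 catalytic domain; Buffer or medium: Acidic Tris acetate buffer with magnesium and detergent; Also added: Phosphorylated 17-residue peptide substrate; Compound: single 20 µM dose, 1% DMSO; Schedule: enzyme reaction 45 min at room temperature, colour 5 min, stabilisation 30 min; Signal: Phosphate-binding colour reagent, absorbance read at 630 nm.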
* = called active by the depositor; ? = inconclusive; / = no result shown. Most compounds without a hit are left out; they make up all but 1.7% or so of the library.

SMILES	LMPTP inh	STEP inh	SUMO1 PPI mod	DSG3 Ab inh	Scp-1 inhibitor
Cc1cc(N(C)NC(=S)Nc2ccccc2)nc(C)n1	-0.8	-3.0	0.4	108.4	-8.3
Cc1cc(C(=O)OCC(=O)NC2CCCC2)c2ccccc2n1	-0.6	1.7	-10.6	110.0	5.1
Oc1ccc(N=Cc2ccc(-c3cccs3)s2)cc1	32.9	20.2	68.1*	95.1	-6.5
N#CC1=C(c2ccccc2)/C(=C/c2ccccc2)OC1=O	-0.2	4.4	6.2	103.3	-7.0
Cc1cc2cc(CNC(=S)Nc3ccc(OC(F)F)cc3)ccc2n1C	5.0	-2.9	-61.0	62.5*	6.1
COc1cc(/C=C2/CC/C(=C/c3ccc(O)c(OC)c3)C2=O)ccc1O	3.2	-10.5	1.2	85.9	-4.1
O=C(Nc1nc2cc3c(cc2s1)OCCO3)c1ccc(N2C(=O)CCC2=O)cc1	2.4	-2.7	-1.2	81.1*	-12.6
Cc1cc(C)cc(C(=O)OCC(=O)NCc2ccco2)c1	0.9	-1.0	4.7	95.6	35.9
CCC(/C=C1\Sc2ccc(OC)cc2N1CCO)=C\c1sc2ccc(OC)cc2[n+]1CCO	4.7	4.8	2.1	-40.3*	15.2
O=C(CSc1nnc(SCc2ccccc2)s1)N/N=C/C=C/c1ccccc1[N+](=O)[O-]	1.5	3.6	-5.3	105.0	-11.7
CCc1c(-c2ccccc2)nc2nc(C)c(C)nn12	-1.6	1.6	-12.4	33.3*	2.9
Cc1ccc(NP(=O)(c2ccc(N(C)C)cc2NC(=O)c2cccs2)N2CCOCC2)cc1 (stereo not given)	1.1	-0.4	1.4	97.6	3.7
CS(=O)(=O)N1CCN(c2ccc([N+](=O)[O-])c(NCc3cccnc3)c2)CC1	1.1	1.5	-25.0	24.8*	-2.2
CC(NC1c2ccccc2-c2ccccc21)c1ccccc1 (stereo not given)	1.9	1.3	-5.0	111.0	4.0
O=S(=O)(c1cc(-c2nnc(-c3ccc(Br)cc3)o2)ccc1Br)N1CCCCCC1	2.5	1.8	-1.7	74.2*	-10.3
O=C(c1cc2nc(-c3ccccc3)cc(C(F)(F)F)n2n1)N1CCOCC1	0.2	-1.7	-16.5	/	-2.2
CCOc1cc(/C=C2/C(=O)N(c3ccccc3)N=C2C)ccc1OC(=O)c1ccco1	8.9	18.5	7.1	/	0.4
CC(NC(=O)c1ccco1)c1ccc(-n2ccnc2)cc1 (stereo not given)	-0.8	-2.2	0.9	?	-0.4
O=C(NCc1ccncc1)/C(=N/O)c1ccccc1	-0.2	-4.2	1.2	75.4*	13.0
O=C(O)c1cccc(Nc2nc(-c3ccc([N+](=O)[O-])cc3)nc3ccccc23)c1	52.2*	12.7	-0.6	95.7	40.6
C/C(=N/NC(=O)Cc1cccc2ccccc12)c1cccs1	1.7	-1.4	-11.4	99.0	-9.1
CC1=NN(c2ccc(C(=O)O)cc2)C(=O)/C1=C\c1ccc(OC(=O)c2cccs2)cc1	14.2	4.5	28.9	100.8	51.8*
CC(C)CNC(=S)N1CCN(C(c2ccccc2)c2ccccc2)CC1	0.8	2.6	1.3	101.2	-7.8
Cc1cc(C)n(-c2nc3ccccc3nc2N2CCN(S(=O)(=O)c3ccc4ccccc4c3)CC2)n1	5.3	0.4	4.7	88.8*	-2.2
N=c1c(C(=O)NCc2ccco2)cc2c(=O)n3ccccc3nc2n1CCc1ccccc1	54.7*	-0.6	-7.3	110.6	0.8
SMILES	LMPTP inh	STEP inh	SUMO1 PPI mod	DSG3 Ab inh	Scp-1 inhibitor
Cc1ccc(NCC(=O)c2ccccc2)cc1Cl	-0.7	0.3	-3.0	103.6	-8.0
Cc1cc(C)n(-c2nc3ccccc3nc2N2CCN(S(=O)(=O)c3ccc(F)c(C)c3)CC2)n1	0.4	3.6	-3.4	110.7	-6.6
Cc1cccc(N2N=C(C(=O)OCC(=O)c3ccccc3)CCC2=O)c1	-0.5	-0.1	2.8	90.6	-5.4
Cc1cc(-c2nc3ncccc3o2)ccc1NC(=S)NC(=O)C(C)C	1.1	-3.5	-0.3	53.8*	-1.3
CC(C)CN1CCC(=O)N(CCC#N)CC1	-1.7	-0.9	-2.4	107.8	-0.3
COc1ccc(-c2c(-c3ccccc3OC)oc3ccccc23)cn1	2.9	3.2	7.3	106.3	-4.4
CC(=O)Nc1ccc(C(=S)NCCCO)cc1	0.1	3.6	-4.3	101.5	-1.3
NCCCC[C@H]1NC(=O)[C@H](CCC(=O)O)NC(=O)c2cc([N+](=O)[O-])cc(I)c2OCC[C@@H](C(N)=O)NC1=O	/	/	/	/	91.3*
CN(C)c1ccc(Cc2cc3c(O)ccc(O)c3cc(Cc3ccc(N(C)C)cc3)c2=O)cc1	49.8	7.2	41.8*	79.9	29.9
Cc1ccc(C(=O)NCc2ccco2)o1	-0.8	11.7	0.6	/	26.1
Cc1cc(N2CCN(C(=O)Oc3ccc([N+](=O)[O-])cc3)CC2)c2ccccc2n1	50.5*	/	-21.9	/	/
Cc1cccc(NC(=O)Cn2cc(C(=O)C3CC3)c3ccccc32)c1C	-1.0	0.6	0.1	-14.4*	-4.9
CCN(c1ccccc1)S(=O)(=O)c1ccc(Cl)c(NC(=O)c2ccc(=O)[nH]n2)c1	0.5	-1.5	4.3	21.2*	-1.1
CCSc1nnc(Nc2ccc(C)cc2)s1	0.1	-1.1	1.7	98.6	-1.1
CC1(CCc2ccccc2)NC(=O)N(CC(=O)Nc2ccc3c(c2)OCCO3)C1=O (stereo not given)	0.0	-1.7	-0.7	99.3	-7.7
O=C(N/N=C/c1ccoc1)c1cccc([N+](=O)[O-])c1	1.0	9.5	-23.5	111.0	24.3
CCC(=O)Nc1nc(C)c(-c2csc(Nc3ccc(C(=O)O)cc3)n2)s1	0.0	0.7	-11.2	93.7	-12.3
CN(c1ccccc1C(=O)NC1CC2CCC1C2)S(=O)(=O)c1ccccc1 (stereo not given)	-1.8	-2.1	-0.3	37.5*	-1.4
N#Cc1ccccc1OCC(=O)OCC(=O)NCc1ccc2c(c1)OCO2	-0.8	-2.8	2.3	110.0	-5.7
NC(=O)c1ccsc1NC(=O)COC(=O)c1cnccn1	22.1	-2.2	6.9	80.1*	33.0
O=C1C=C(O)c2c(O)cc(O)c(O)c2C1=O	75.6*	94.6*	12.0	78.8*	47.4
O=C1NC(=S)S/C1=C\C=C\c1ccc([N+](=O)[O-])o1	82.1*	65.9*	97.0*	86.9	87.0*
Cc1cccc(C)c1OCc1nnc(SCC(=O)Nc2nccs2)n1-c1ccccc1	-0.5	-0.8	-0.1	34.1*	-2.5
